Test results published in ChEMBL document CHEMBL1126098, “Synthesis and SAR of 6-substituted purine derivatives as novel selective positive inotropes” (J Med Chem, 1992).
Activity calls are given as the source filed them. The calls are words filed in the database; no cut-off is given here.

Tests used:
[1] = test system: Canis familiaris; test: Heart rate in dog after administering ca. 1.875 mg/Kg drug intravenously; format: functional, Canis lupus familiaris
Summary of the method: (§1)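 Adult mongrel dogs anesthetized with sodium pentobarbital (45 mg/kg ip) and artificially respired. MAP measured via cannulated femoral artery; HR from cardiotachometer; LV +dP/dtmax via Millar catheter; CF by Walton Brodie strain gauge on right ventricle (baseline tension 100 g). Compound in 10% DMF/saline or HCl salt, infused iv into femoral vein over 5 min per step. Each step given at peak of the prior one; three to four increasing doses. Response expressed as % change from predrug control; n = 1–5 dogs.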

[2] = test system: Canis familiaris; test: Cardiac force in dog after administering ca. 1.875 mg/Kg drug intravenously.; format: functional, Canis lupus familiaris; parameters: unit not given beside the values; summary of the method: as §1
[3] = test system: Canis familiaris; test: Mean arterial blood pressure in dog after administering ca. 1.875 mg/Kg drug intravenously.; format: functional, Canis lupus familiaris; parameters: unit not given beside the values; summary of the method: as §1
[4] = organism: Canis familiaris; test: dP/dt max was determined in dog; format: functional, Canis lupus familiaris; parameters: unit not given beside the values; summary of the method: as §1
[5] = test system: Canis familiaris; test: Effective dose required to produce 50% increase of cardiac force in dog after administering ca. 1.875 mg/Kg drug intravenously; format: functional; conditions: Canis lupus familiaris, iv; summary of the method: as §1
[6] = Relative change in CF was determined by calculating the effective concentration that produced a 50% of maximum increase in tension; format: functional, Mustela putorius furo
Summary of the method: (§2)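 Ferret papillary muscle in Tyrode's solution with timolol (1×10^-7 M); compound given at cumulative serially increasing concentrations, each read at 15 min. EC50 is the concentration giving 50% of that compound's own maximal tension increase. Estimated graphically from mean data, n ≥ 3.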

[7] = In vitro changes in contractile force (CF) quantitated by determining the maximal increase in isometric tension by using ferret papillary muscle; format: functional, Mustela putorius furo, Muscle tissue
Summary of the method: (§3)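 Isolated ferret papillary muscle in Tyrode's solution with timolol (1×10^-7 M), equilibrated 2 h. Compound diluted from 1×10^-2 M DMSO stock and added at serially increasing concentrations, up to 10 μM. Isometric tension read 15 min after each addition. Result is maximal increase as % of control tension, from mean of n ≥ 3.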

[8] = Relative change in CF was determined by calculating the effective concentration that produced a 50% of maximum increase in tension.; format: functional, Mustela putorius furo; summary of the method: as §2
[9] = organism: Mustela putorius furo; test: In vitro changes in contractile force (CF) quantitated by determining the maximal increase in isometric tension by using ferret papillary muscle.; format: functional, tissue-based; conditions: Muscle tissue; summary of the method: as §3

| EC50 [6] [µM] | EC50 [8] | SMILES | Heart rate [1] | Cardiac force [2] | MAP [3] | dP/dt max [4] | ED50 [5] [mg/kg] | Max [7] [%] | Max [9] |
| --- | --- | --- | --- | --- | --- | --- | --- | --- | --- |
| 0.5 |  | OC(CNc1[nH]cnc2ncnc1-2)CN1CCN(C(c2ccc(F)cc2)c2ccc(F)cc2)CC1 (configuration not stated) | 2 | 154 | -2 | 83 | 0.28 | 86 |  |
|  | Not Active | COc1cc(OC)c(C(=O)OC(CSc2[nH]cnc3ncnc2-3)CN2CCN(C(c3ccc(F)cc3)c3ccc(F)cc3)CC2)c(OC)c1 (configuration not stated) | 3 | 17 | 0 | 15 |  |  | inactive |
| 0.5 |  | COc1ccc(C(c2ccc(OC)cc2)N2CCN(CC(O)CSc3[nH]cnc4ncnc3-4)CC2)cc1 (configuration not stated) | -2 | 45 | -7 | 18 |  | 98 |  |
|  | Not Active | CN(CC(O)CN1CCN(C(c2ccc(F)cc2)c2ccc(F)cc2)CC1)c1[nH]cnc2ncnc1-2 (configuration not stated) | 7 | 82 | 4 | 66 | 0.74 |  | inactive |
|  | Not Active | Fc1ccc(C(c2ccc(F)cc2)N2CCN(CCCSc3[nH]cnc4ncnc3-4)CC2)cc1 | 2 | 38 | -6 | 17 | 1.3 |  | inactive |
| 0.17 |  | CC(C)(C)C(=O)OC(CSc1[nH]cnc2ncnc1-2)CN1CCN(C(c2ccc(F)cc2)c2ccc(F)cc2)CC1 (configuration not stated) | 4 | 12 | -5 | 24 |  | 43 |  |
| 1.9 |  | Nc1nc(SCC(O)CN2CCN(C(c3ccc(F)cc3)c3ccc(F)cc3)CC2)c2[nH]cnc2n1 (configuration not stated) | 12 | 74 | -9 | 38 | 0.85 | 74 |  |
| 2.1 |  | CC(=O)OC(CNc1[nH]cnc2ncnc1-2)CN1CCN(C(c2ccc(F)cc2)c2ccc(F)cc2)CC1 (configuration not stated) | -12 | 144 | -26 | 70 | 0.27 | 45 |  |
|  | Not Active | CCN(CC(O)CN1CCN(C(c2ccc(F)cc2)c2ccc(F)cc2)CC1)c1[nH]cnc2ncnc1-2 (configuration not stated) | 2 | 13 | 5 | 16 |  |  | inactive |

Continued, compound first:

| SMILES | EC50 [6] [µM] | EC50 [8] | Heart rate [1] | Cardiac force [2] | MAP [3] | dP/dt max [4] | ED50 [5] [mg/kg] | Max [7] [%] | Max [9] |
| --- | --- | --- | --- | --- | --- | --- | --- | --- | --- |
| OC(CSc1[nH]cnc2ncnc1-2)CN1CCN(C(c2ccc(Cl)cc2)c2ccc(Cl)cc2)CC1 (configuration not stated) |  |  | -4 | 151 | 9 | 99 | 0.33 |  |  |
| OC(CSc1[nH]cnc2ncnc1-2)CN1CCN(C(c2ccccc2)c2ccccc2)CC1 (configuration not stated) | 1.1 |  | -1 | 86 | -12 | 60 | 0.63 | 249 |  |
| OC(CSc1[nH]cnc2ncnc1-2)CN1CCN(C(c2cccc(C(F)(F)F)c2)c2cccc(C(F)(F)F)c2)CC1 (configuration not stated) | 3.4 |  | -6 | 68 | 8 | 46 | 1.1 | 106 |  |
| OC(CSc1[nH]cnc2ncnc1-2)CN1CCN(C(c2ccccc2)(c2ccccc2)c2ccccc2)CC1 (configuration not stated) |  | Not Active | 4 | 22 | -14 | 23 |  |  | inactive |
| OC(COc1ncnc2c1ncn2C1CCCCO1)CN1CCN(C(c2ccccc2)c2ccccc2)CC1 (configuration not stated) |  | Not Active | 0 | 24 | -2 | 13 |  |  | inactive |
| N#Cc1cc2c(OCC(O)CN3CCN(C(c4ccccc4)c4ccccc4)CC3)cccc2[nH]1 (configuration not stated) | 0.5 |  | -12 | 98 | -21 | 88 | 0.43 | 131 |  |
